Assay outcomes deposited in PubChem by several laboratories.
Rows were chosen to be rich in hits. Some 1.1% of all compounds tested hit in one or more screens of this group.
Furin inhibitor = human furin inhibitors, primary screen, biochemical, fluorescence intensity; P09958; purified furin, fluorogenic substrate cleavage; inhibition, % at 20 µM or 30 µM; hit rate 0.061% among 220,000; AID 463115, 2010; in the data active means inhibition above about 25%
hK5 inh = human KLK5 protease inhibitors, primary screen, biochemical, 1536-well; Kallikrein-5 (Homo sapiens), Q9Y337; AID 873, 2007; hit rate 0.59% among 210,000; inhibition, % at 5 µM; recombinant hK5, fluorogenic AMC substrate cleavage;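 active means inhibition of 40% or more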
Biofilm kill mix = clotrimazole potentiators killing C. albicans biofilm, primary screen, 4-compound mixtures; C. albicans biofilm persisters + clotrimazole, fluorescence viability; primary screen in compound mixtures of four per well; inhibition, % at 7.6 µM; hit rate 0.02% among 120,000;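 active means inhibition above 30.3% in the primary screen of four-compound pools, then above 30% when the compound was retested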;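 further: compounds exposed to preformed 24 h biofilms for 48 h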
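System: C. albicans CAF4-2 wild-type biofilms; Medium: RPMI/MOPS medium, pH 7.0; Reagent: Clotrimazole, 50 µg/mL; Times: biofilm formation 24 h, compound exposure 48 h, 37 °C; Detection: 2-h Alamar Blue fluorescence, 535/590 nm excitation/emission; Evaluation: percent inhibition of biofilm viability.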
FXIa inh 1536 = human FXIa protease inhibitors, primary screen, biochemical, 1536-well. Coagulation factor XI (Homo sapiens), P03951. purified FXIa, Boc-Glu-Ala-Arg-AMC fluorogenic substrate. inhibition, % at 5 µM. hit rate 0.14% among 220,000;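 active means inhibition of at least 40%; inactive means inhibition below 40%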;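 further: fluorescence of freed AMC excited at 355 nm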
Thrombin inh = human alpha-thrombin inhibitors, primary screen, counter-screen for coagulation protease inhibitor project, biochemical, 1536-well, fluorogenic AMC substrate; Boc-VPR-AMC fluorogenic substrate cleavage; inhibition, % at 5 µM; hit rate 0.26% among 220,000; AID 1046, 2008;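 active means inhibition at or above 40%; inactive means inhibition below 40%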
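Assay system: human alpha-thrombin enzyme. Reagent: Boc-VPR-AMC substrate, 15 µM final. Compound dosing: one concentration per compound, 5 µM, with 0.2% DMSO. Incubation: room-temperature reaction. Technique: AMC fluorescence, 355/460 nm. Measure: % inhibition relative to enzyme controls and enzyme-free blanks.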
FXIIa inh 1536 = human FXIIa protease inhibitors, primary screen, biochemical, 1536-well. purified FXIIa, Boc-QGR-AMC fluorogenic substrate, 2 h. hit rate 0.3% among 220,000. Coagulation factor XII (Homo sapiens), P00748. inhibition, % at 5 µM; in the data active means inhibition above about 40%
Of the large screens only hits and unclear results are named; the others gave an inactive call.

Cc1ccc(CCNC(=O)C2CCC(=O)N2Cc2cccnc2)cc1 (centres undefined)	hK5 inh 47 (no result: Biofilm kill mix)
Nn1c(SCc2cccc(Br)c2)nnc1-c1ccncc1	none
CCOC(=O)c1cc(CC)sc1/N=C/C1=C(O)CCCC1=O	Furin inhibitor 37.3
CC1(C)CC(=O)C/C(=N\NC(=S)NCc2ccccc2)C1	none (no result: Thrombin inh)
N/C(=N\OC(=O)c1ccc(Cl)c([N+](=O)[O-])c1)c1ccccn1	FXIIa inh 1536 98
CCOc1ccccc1C(=O)Nc1nnc(SCC(=O)N2CCOCC2)s1	hK5 inh 43, Thrombin inh 55
N#CCC(=O)Nc1ccccc1C(=O)O	none (no result: Biofilm kill mix)
COc1ccc(Cl)cc1NC(=S)NNC(=O)C1(C)CC1(Cl)Cl (centres undefined)	FXIIa inh 1536 49
CCOC(=O)C(CC)Sc1nnc(COc2ccc(C)cc2)n1-c1ccccc1 (centres undefined)	Furin inhibitor 28
COC(=O)c1ccc(Cn2nc(C)c(Cl)c2C)o1	Furin inhibitor 29.4 (no result: Biofilm kill mix)
COc1ccc(C(=O)c2cnc3cc4c(cc3c2C)OCO4)cc1	hK5 inh 74 (no result: Biofilm kill mix)
C/C=C(\C)C(=O)OC1c2c(ccc3ccc(=O)oc23)OC(C)(C)C1OC(C)=O (centres undefined)	FXIa inh 1536 45
Cc1nnc(SCc2cccc(Oc3ccccc3)c2)n1N	hK5 inh 58.8 (no result: Biofilm kill mix)
C/C=C(/C)C(=O)OC1c2c(ccc3ccc(=O)oc23)OC(C)(C)C1OC(=O)/C(C)=C\C (centres undefined)	none
COc1ccc(C2SCC(=O)N2c2c(C)n(C)n(-c3ccccc3)c2=O)cc1 (centres undefined)	none (no result: Biofilm kill mix)
COCC(C)NC(=O)C(C)Oc1ccccc1 (centres undefined)	none
CC1=C(C(=O)OCC2CCCO2)C(c2ccc(C)o2)C2=C(CC(c3ccc(F)cc3)CC2=O)N1 (centres undefined)	FXIIa inh 1536 51.4 (no result: Biofilm kill mix)
CCOc1ccc2[nH]c(=O)c(C(c3nnnn3C3CCCCC3)N3CCN(C)CC3)cc2c1 (centres undefined)	FXIIa inh 1536 48 (no result: Biofilm kill mix)
Cc1ccc(S(=O)(=O)N2CCCCC2)cc1NC(=O)COc1ccccc1F	none
N#CC(C#N)=Cc1ccc(OCC(=O)N2CCOCC2)cc1	none
CCOc1ccc(C2C(C(=O)/C=C/c3ccco3)=C(O)C(=O)N2CCN2CCOCC2)cc1OC (centres undefined)	none
O=C(CC1CCCCC1)NCc1nc(-c2ccccc2)no1	none
CSCCC(NC(=O)/C(=C/c1ccc(F)cc1)NC(C)=O)C(=O)O (centres undefined)	none
NC(=S)NNC(=O)c1cccc(Cl)c1	none
CCCC(=O)Nc1sc(C(=O)Nc2cccc(N)c2)c(C)c1C(=O)OC	none
O=[N+]([O-])c1cncc([N+](=O)[O-])c1Nc1ccccc1Cl	FXIIa inh 1536 44
N#Cc1cn(Cc2ccncc2)c(=O)[nH]c1=O	none
O=C(O)CC1(CC(=O)Nc2ccc3sccc3c2)CCCCC1	none
Cc1cc(C(F)(F)F)n(-c2nc(C(=O)Nc3cccnc3)cs2)n1	none
CN(NC1OC(=O)c2ccccc21)c1ncc(Cl)cc1C(F)(F)F (centres undefined)	FXIIa inh 1536 107
COc1ccc(-n2c(=O)c(NC(=O)c3ccccc3)c3n(c2=S)CCCCC3)cc1	none
COc1ccc(S(=O)(=O)N2CCCCCC2)cc1NC(=O)Cc1cc(OC)c(OC)c(OC)c1	none
COC(=O)c1ccc(C)c(N(CCO)CCO)c1	hK5 inh 57 (no result: Biofilm kill mix)
Cc1nn(Cc2ccc(C(=O)Nc3nccs3)cc2)c(C)c1Cl	hK5 inh 44.2, Thrombin inh 104.2 (no result: Biofilm kill mix)
Cn1c(-c2ccccc2)c(/C=N/NC(=O)c2ccc(O)cc2)c2ccccc21	none
O=C(COC(=O)c1ccccc1Br)Nc1ccc(F)cc1	FXIIa inh 1536 41.3
